Activity calls are given as the source filed them. The calls are words filed in the database; no cut-off is given here.
How the values were obtained:
BT-549 [1] = experiment: Effect on human BT-549 cells assessed as RPS6KA2 mRNA expression in the presence of miR-548d-3p at 1 uM by RT-PCR analysis; assay type: functional, cell-based
MDA-MB-231 [2] = experiment: Antiproliferative activity in human MDA-MB-231 cells assessed as inhibited cell growth in the presence of osimertinib at 1 uM for 48 hrs by CCK-8 assay; assay type: functional, cell-based
Method in brief: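 Cells seeded 3000/well, adhered overnight, treated with JQ1 (1 μM) with or without osimertinib (1 μM) for 48 h; growth by CCK-8 kit, normalized to DMSO-treated control; triplicates, mean ± SD, one-way ANOVA.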

BT-549 [3] = experiment: Antiproliferative activity in human FOXD3-knockdown BT-549 cells assessed as cell growth at 1 uM by CCK-8 assay; assay type: functional, cell-based
BT-549 [4] = experiment: Antiproliferative activity in human BT-549 cells assessed as cell growth in the presence of miR-548d-3p at 1 uM by CCK-8 assay; assay type: functional, cell-based
Method in brief: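 BLBC cells transfected with miR-548d-3p mimic or inhibitor, with or without JQ1; growth read by CCK-8 assay relative to DMSO-treated control, seeded at 3000/well. Triplicates, mean ± SD, one-way ANOVA.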

BT-549 [5] = experiment: Antiproliferative activity in human JUND-knockdown BT-549 cells assessed as cell viability at 1 uM by CellTiter-Glo luminescent cell viability assay; assay type: functional, cell-based
Method in brief: (§1)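 Stable JUND-knockdown (shRNA, puromycin 1.0 μg/ml selection) or JUND-overexpressing clones and vector controls, seeded 3000 cells/well and adhered overnight, then given DMSO or JQ1 (1 μM) for 48 h. Read-out CellTiter-Glo luminescence normalized to DMSO control; triplicates, mean ± SD, one-way ANOVA.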

BT-549 [6] = experiment: Antiproliferative activity in human JUND-overexpressing BT-549 cells assessed as cell viability at 1 uM by CellTiter-Glo luminescent cell viability assay; assay type: functional, cell-based; method in brief: as §1
HEK-293T = experiment: Effect on human HEK293T cells transfected with FOXD3 assessed as decrease in luciferase activity at 1 uM for 6 hrs by Luciferase reporter assay; assay type: functional, cell-based
BT-549 [7] = experiment: Effect on human BT-549 cells assessed as RSK3 protein expression at 1 uM for 24 hrs by Western blot analysis; assay type: functional, cell-based
Method in brief: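 Western blot for RSK3 in MDA-MB-231 and BT549 cells treated with DMSO or 1 μM for 0, 12 and 24 h. Antibody used at 1:1000.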

MDA-MB-231 [8] = experiment: Antiproliferative activity in human FOXD3-knockdown MDA-MB-231 cells assessed as cell growth at 1 uM by CCK-8 assay; assay type: functional, cell-based
MDA-MB-231 [9] = experiment: Antiproliferative activity in human MDA-MB-231 cells assessed as inhibited cell growth at 1 uM by CCK-8 assay; assay type: functional, cell-based
MDA-MB-231 [10] = experiment: Induction of apoptosis in human MDA-MB-231 cells at 1 uM by FACS assay; assay type: functional, cell-based
Method in brief: (§2)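 Stable clones (vector, RSK3-overexpressing or RPS6KA2-knockdown) treated ± JQ1 1 μM. Cells washed twice in PBS, resuspended at 1 × 10^6 cells/ml in binding buffer, stained with Annexin V-FITC and propidium iodide for 10 min at room temperature in the dark, then read by flow cytometry. Three independent experiments; one-way ANOVA.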

MDA-MB-231 [11] = experiment: Induction of apoptosis in human MDA-MB-231 cells over expressing RSK3 assessed as viable cells at 1 uM by Annexin V-FITC flow cytometric analysis (reference value: 91.18%); assay type: functional; settings: read-out: Activity; method in brief: as §2
BT-549 [12] = experiment: Effect of human RSK3-overexpressing BT-549 cells assessed as suppression of tumour sphere formation at 1 uM by Tumour sphere assay; assay type: functional, cell-based
MDA-MB-231 [13] = experiment: Induction of apoptosis in human MDA-MB-231 cells over expressing RSK3 assessed as late apoptotic cells at 1 uM by Annexin V-FITC flow cytometric analysis (reference value: 1.45%); assay type: functional; method in brief: as §2
MDA-MB-231 [14] = experiment: Antiproliferative activity in human JUND-overexpressing MDA-MB-231 cells assessed as cell viability at 1 uM by CellTiter-Glo luminescent cell viability assay; assay type: functional, cell-based; method in brief: as §1
MDA-MB-231 [15] = experiment: Antiproliferative activity in human JUND-overexpressing MDA-MB-231 cells assessed as tumor sphere formation at 1 uM by Tumor sphere assay; assay type: functional, cell-based
MDA-MB-231 [16] = experiment: Effect on human MDA-MB-231 cells assessed as miR-548d-5p expression at 1 uM by real-time PCR analysis; assay type: functional, cell-based
BT-549 [17] = experiment: Downregulation of miR-548d-3p expression in human BT-549 cells at 1 uM by real-time PCR analysis; assay type: functional, cell-based
MDA-MB-231 [18] = experiment: Effect on JUND dependent RPS6KA2 transcription in human JUND-knockdown MDA-MB-231 cells assessed reduction in transcription level at 1 uM by ChIP-RT-PCR analysis; assay type: functional, cell-based
Method in brief: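 ChIP-qPCR used ~1 × 10^6 cross-linked JUND-knockdown or control cells treated with DMSO or 1 μM for 6 h. Immunoprecipitated DNA was quantified by real-time PCR with primers specific to the RPS6KA2 enhancer. Non-specific primers downstream of the gene 3′ end served as control.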

BT-549 [19] = experiment: Antiproliferative activity in human BT-549 cells assessed as cell growth in the presence of gefitinib at 1 uM by CellTiter-Glo luminescent cell viability assay; assay type: functional, cell-based
Method in brief: (§3)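 BLBC cells seeded at 3000/well, adhered overnight, then exposed to JQ1 (1 μM) with or without an EGFR inhibitor (1 μM) for 48 h; control and RPS6KA2-shRNA clones tested. Viability by CellTiter-Glo luminescence, background-subtracted and normalized to DMSO-treated control; triplicates, mean ± SD, one-way ANOVA against JQ1 alone.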

MDA-MB-231 [20] = experiment: Cytotoxicity in human RSK3-overexpressing MDA-MB-231 cells assessed as cell viability at 1 uM for 48 hrs by CellTiter-Glo luminescent cell viability assay; assay type: functional, cell-based
Method in brief: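 CellTiter-Glo viability: stable overexpressing or shRNA clones (puromycin 1.0 μg/ml selection) seeded 3000 cells/well, adhered overnight, then exposed to 1 μM for 48 h. Luminescence is background-subtracted and normalised to DMSO-treated control. Triplicates, mean ± SD, one-way ANOVA. MDA-MB-231 cells are kept in DMEM and BT549 in RPMI-1640, each with 10% FBS.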

MDA-MB-231 [21] = experiment: Effect on human RPS6KA2 knockdown MDA-MB-231 cells assessed as RSK3 protein expression at 1 uM for 24 hrs by Western blot analysis; assay type: functional, cell-based
BT-474 = experiment: Antiproliferative activity in human FOXD3-overexpressing BT-474 cells assessed as cell growth at 1 uM by CCK-8 assay; assay type: functional, cell-based
MDA-MB-231 [22] = experiment: Antiproliferative activity in human MDA-MB-231 cells assessed as cell growth in the presence of osimertinib at 1 uM by CellTiter-Glo luminescent cell viability assay; assay type: functional, cell-based; method in brief: as §3
BT-549 [23] = experiment: Effect on human BT-549 cells assessed as miR-548d-5p expression at 1 uM by real-time PCR analysis; assay type: functional, cell-based
BT-549 [24] = experiment: Antiproliferative activity in human BT-549 cells assessed as inhibition of cell growth at 1 uM by CCK-8 assay; assay type: functional, cell-based
MDA-MB-231 [25] = experiment: Induction of apoptosis in human MDA-MB-231 cells expressing vector control assessed as necrotic cells at 1 uM by Annexin V-FITC flow cytometric analysis (reference value: 1.67%); assay type: functional; method in brief: as §2

## Cc1sc2c(c1C)C(c1ccc(Cl)cc1)=N[C@@H](CC(=O)OC(C)(C)C)c1nnc(C)n1-2
BT-549 [1]
  Activity: Active
MDA-MB-231 [2]
  Activity: Active
BT-549 [3]
  Activity: Active
BT-549 [4]
  Activity: Active
BT-549 [5]
  Activity: Active
BT-549 [6]
  Activity: Active
HEK-293T
  Activity: Active
BT-549 [7]
  Activity: Active
MDA-MB-231 [8]
  Activity: Active
MDA-MB-231 [9]
  Activity: Active
MDA-MB-231 [10]
  Activity: Active
MDA-MB-231 [11]
  viability at 1 µM: 88.3%
BT-549 [12]
  Activity: Active
MDA-MB-231 [13]
  Activity: 2.9%
MDA-MB-231 [14]
  Activity: Active
MDA-MB-231 [15]
  Activity: Active
MDA-MB-231 [16]
  Activity: Active
BT-549 [17]
  Activity: Active
MDA-MB-231 [18]
  Activity: Active
BT-549 [19]
  Activity: Active
MDA-MB-231 [20]
  Activity: Active
MDA-MB-231 [21]
  Activity: Active
BT-474
  Activity: Active
MDA-MB-231 [22]
  Activity: Active
BT-549 [23]
  Activity: Active
BT-549 [24]
  Activity: Active
MDA-MB-231 [25]
  Activity: 1.54%
